According to ChEMBL document CHEMBL4689842, “EUbOPEN Chemogenomics Library wave 1” (2021):

System: Fibroblast
Experiment: Multiplex assay against human fibroblast
Format: toxicity, cell-based
Outline: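 Imaging took place on a CQ1 microscope at 37°C and 5% CO2 once compound had been added to live cells stained at seeding with Hoechst33342, BioTracker Green Microtubule Cytoskeleton Dye, MitoTracker Red and Annexin V Alexa Fluor 680. CellPathfinder machine-learning gating classed cells as Hoechst high-intensity objects or normal cells, classed normal cells as having healthy, pyknosed or fragmented nuclei, and classed pyknosed cells as mitotic or apoptotic. Tubulin, mitochondrial-mass and membrane-permeability phenotypes are per cents of the healthy-nucleus cells.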

[1] = 12 h, 1 µM, compound concentration 1 uM, replicate 1
[2] = 12 h, 1 µM, compound concentration 1 uM, replicate 2
[3] = 12 h, 10 µM, compound concentration 10 uM, replicate 1
[4] = 12 h, 10 µM, compound concentration 10 uM, replicate 2
[5] = 24 h, 1 µM, compound concentration 1 uM, replicate 1
[6] = 24 h, 1 µM, compound concentration 1 uM, replicate 2
[7] = 24 h, 10 µM, compound concentration 10 uM, replicate 1
[8] = 24 h, 10 µM, compound concentration 10 uM, replicate 2
[9] = 48 h, 1 µM, compound concentration 1 uM, replicate 1
[10] = 48 h, 1 µM, compound concentration 1 uM, replicate 2
[11] = 48 h, 10 µM, compound concentration 10 uM, replicate 1
[12] = 48 h, 10 µM, compound concentration 10 uM, replicate 2

C[C@]12CC[C@@H]3c4ccc(O)cc4CC[C@H]3[C@@H]1CC[C@@H]2O [ESTRADIOL]
Population Apoptotic (%) [1]: 73%
Population Fragmented Nuclei (%) [1]: 30%
Population Healthy Nuclei (%) [1]: 50%
Population Hoechst High Intensity Objects (%) [1]: 21%
Population Membrane Permeable-Phenotype (%) [1]: 20%
Population Mitochondria Different-Phenotype (%) [1]: 9%
Population Mitotic Cells (%) [1]: 26%
Population Normal (%) [1]: 78%
Population Pyknosed Nuclei (%) [1]: 18%
Population Tubulin-Different-Phenotype (%) [1]: 46%
Population Apoptotic (%) [2]: 50%
Population Fragmented Nuclei (%) [2]: 8%
Population Healthy Nuclei (%) [2]: 86%
Population Hoechst High Intensity Objects (%) [2]: 5%
Population Membrane Permeable-Phenotype (%) [2]: 4%
Population Mitochondria Different-Phenotype (%) [2]: 8%
Population Mitotic Cells (%) [2]: 50%
Population Normal (%) [2]: 94%
Population Pyknosed Nuclei (%) [2]: 5%
Population Tubulin-Different-Phenotype (%) [2]: 14%
Population Apoptotic (%) [3]: 75%
Population Fragmented Nuclei (%) [3]: 24%
Population Healthy Nuclei (%) [3]: 57%
Population Hoechst High Intensity Objects (%) [3]: 14%
Population Membrane Permeable-Phenotype (%) [3]: 20%
Population Mitochondria Different-Phenotype (%) [3]: 7%
Population Mitotic Cells (%) [3]: 25%
Population Normal (%) [3]: 85%
Population Pyknosed Nuclei (%) [3]: 18%
Population Tubulin-Different-Phenotype (%) [3]: 33%
Population Apoptotic (%) [4]: 25%
Population Fragmented Nuclei (%) [4]: 9%
Population Healthy Nuclei (%) [4]: 77%
Population Hoechst High Intensity Objects (%) [4]: 8%
Population Membrane Permeable-Phenotype (%) [4]: 4%
Population Mitochondria Different-Phenotype (%) [4]: 12%
Population Mitotic Cells (%) [4]: 75%
Population Normal (%) [4]: 91%
Population Pyknosed Nuclei (%) [4]: 12%
Population Tubulin-Different-Phenotype (%) [4]: 25%
Population Apoptotic (%) [5]: 45%
Population Fragmented Nuclei (%) [5]: 33%
Population Healthy Nuclei (%) [5]: 50%
Population Hoechst High Intensity Objects (%) [5]: 18%
Population Membrane Permeable-Phenotype (%) [5]: 29%
Population Mitochondria Different-Phenotype (%) [5]: 3%
Population Mitotic Cells (%) [5]: 55%
Population Normal (%) [5]: 82%
Population Pyknosed Nuclei (%) [5]: 16%
Population Tubulin-Different-Phenotype (%) [5]: 43%
Population Apoptotic (%) [6]: 50%
Population Fragmented Nuclei (%) [6]: 4%
Population Healthy Nuclei (%) [6]: 89%
Population Hoechst High Intensity Objects (%) [6]: 3%
Population Membrane Permeable-Phenotype (%) [6]: 4%
Population Mitochondria Different-Phenotype (%) [6]: 9%
Population Mitotic Cells (%) [6]: 50%
Population Normal (%) [6]: 96%
Population Pyknosed Nuclei (%) [6]: 6%
Population Tubulin-Different-Phenotype (%) [6]: 14%
Population Apoptotic (%) [7]: 73%
Population Fragmented Nuclei (%) [7]: 22%
Population Healthy Nuclei (%) [7]: 60%
Population Hoechst High Intensity Objects (%) [7]: 11%
Population Membrane Permeable-Phenotype (%) [7]: 29%
Population Mitochondria Different-Phenotype (%) [7]: 9%
Population Mitotic Cells (%) [7]: 26%
Population Normal (%) [7]: 88%
Population Pyknosed Nuclei (%) [7]: 17%
Population Tubulin-Different-Phenotype (%) [7]: 35%
Population Apoptotic (%) [8]: 30%
Population Fragmented Nuclei (%) [8]: 18%
Population Healthy Nuclei (%) [8]: 68%
Population Hoechst High Intensity Objects (%) [8]: 3%
Population Membrane Permeable-Phenotype (%) [8]: 5%
Population Mitochondria Different-Phenotype (%) [8]: 11%
Population Mitotic Cells (%) [8]: 70%
Population Normal (%) [8]: 96%
Population Pyknosed Nuclei (%) [8]: 13%
Population Tubulin-Different-Phenotype (%) [8]: 43%
Population Apoptotic (%) [9]: 83%
Population Fragmented Nuclei (%) [9]: 42%
Population Healthy Nuclei (%) [9]: 51%
Population Hoechst High Intensity Objects (%) [9]: 24%
Population Membrane Permeable-Phenotype (%) [9]: 26%
Population Mitochondria Different-Phenotype (%) [9]: 0%
Population Mitotic Cells (%) [9]: 16%
Population Normal (%) [9]: 75%
Population Pyknosed Nuclei (%) [9]: 5%
Population Tubulin-Different-Phenotype (%) [9]: 42%
Population Apoptotic (%) [10]: 0%
Population Fragmented Nuclei (%) [10]: 24%
Population Healthy Nuclei (%) [10]: 74%
Population Hoechst High Intensity Objects (%) [10]: 14%
Population Membrane Permeable-Phenotype (%) [10]: 8%
Population Mitotic Cells (%) [10]: 100%
Population Normal (%) [10]: 85%
Population Pyknosed Nuclei (%) [10]: 1%
Population Tubulin-Different-Phenotype (%) [10]: 26%
Population Apoptotic (%) [11]: 66%
Population Fragmented Nuclei (%) [11]: 36%
Population Healthy Nuclei (%) [11]: 58%
Population Hoechst High Intensity Objects (%) [11]: 13%
Population Membrane Permeable-Phenotype (%) [11]: 11%
Population Mitochondria Different-Phenotype (%) [11]: 3%
Population Mitotic Cells (%) [11]: 33%
Population Normal (%) [11]: 86%
Population Pyknosed Nuclei (%) [11]: 5%
Population Tubulin-Different-Phenotype (%) [11]: 17%
Population Apoptotic (%) [12]: 0%
Population Fragmented Nuclei (%) [12]: 32%
Population Healthy Nuclei (%) [12]: 65%
Population Hoechst High Intensity Objects (%) [12]: 2%
Population Membrane Permeable-Phenotype (%) [12]: 16%
Population Mitochondria Different-Phenotype (%) [12]: 1%
Population Mitotic Cells (%) [12]: 100%
Population Normal (%) [12]: 97%
Population Pyknosed Nuclei (%) [12]: 2%
Population Tubulin-Different-Phenotype (%) [12]: 41%
